Results published in ChEMBL document CHEMBL2157978, “Design, synthesis, and biological evaluation of nonsteroidal cycloalkane[d]isoxazole-containing androgen receptor modulators” (J Med Chem, 2012).
Values joined by “and” are separate entries in the source; they are usually repeats but may differ in a detail not shown here. Identical values can stand only once. Active and inactive are the calls of the source. How the calls were made is not given here.

Experiments:
Androgen receptor = molecular target: T1, Androgen receptor (Homo sapiens, UniProt P10275); assay: Displacement of [3H]R1881 from wild type human androgen receptor expressed in COS-1 cells co-transfected with pSG5 after 2 hrs by scintillation assay
T1 sequence (P10275 whole entry): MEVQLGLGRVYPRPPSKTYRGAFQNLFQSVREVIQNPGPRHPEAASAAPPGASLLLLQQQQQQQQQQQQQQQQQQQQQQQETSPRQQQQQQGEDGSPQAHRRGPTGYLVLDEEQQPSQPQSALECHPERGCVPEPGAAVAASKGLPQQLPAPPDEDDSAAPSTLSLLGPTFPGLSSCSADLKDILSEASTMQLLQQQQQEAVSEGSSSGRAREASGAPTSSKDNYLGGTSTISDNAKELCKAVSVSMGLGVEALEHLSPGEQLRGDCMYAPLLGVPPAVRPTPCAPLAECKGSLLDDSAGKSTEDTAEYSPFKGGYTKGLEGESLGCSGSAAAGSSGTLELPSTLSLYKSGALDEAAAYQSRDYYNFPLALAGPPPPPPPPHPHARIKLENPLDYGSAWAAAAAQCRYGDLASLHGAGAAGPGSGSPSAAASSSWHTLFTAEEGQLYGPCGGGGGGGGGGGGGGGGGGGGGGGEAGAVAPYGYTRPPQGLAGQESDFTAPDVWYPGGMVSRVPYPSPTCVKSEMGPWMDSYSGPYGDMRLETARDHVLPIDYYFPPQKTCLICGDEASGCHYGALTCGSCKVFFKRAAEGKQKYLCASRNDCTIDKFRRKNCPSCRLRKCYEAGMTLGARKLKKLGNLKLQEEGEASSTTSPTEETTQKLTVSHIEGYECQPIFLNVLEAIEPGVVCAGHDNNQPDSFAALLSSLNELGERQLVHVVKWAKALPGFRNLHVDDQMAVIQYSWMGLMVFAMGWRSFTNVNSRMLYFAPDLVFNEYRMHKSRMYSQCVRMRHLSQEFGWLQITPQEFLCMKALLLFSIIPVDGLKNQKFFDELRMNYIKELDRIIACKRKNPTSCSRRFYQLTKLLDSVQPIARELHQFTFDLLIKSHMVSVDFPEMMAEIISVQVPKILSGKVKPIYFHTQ

[1] = molecular target: Luciferin 4-monooxygenase (Photinus pyralis) (UniProt P08659); assay: Inhibition of Photinus pyralis recombinant luciferase at 10 uM incubated for 20 mins
Luciferin 4-monooxygenase (Photinus pyralis), sequence (P08659 whole entry): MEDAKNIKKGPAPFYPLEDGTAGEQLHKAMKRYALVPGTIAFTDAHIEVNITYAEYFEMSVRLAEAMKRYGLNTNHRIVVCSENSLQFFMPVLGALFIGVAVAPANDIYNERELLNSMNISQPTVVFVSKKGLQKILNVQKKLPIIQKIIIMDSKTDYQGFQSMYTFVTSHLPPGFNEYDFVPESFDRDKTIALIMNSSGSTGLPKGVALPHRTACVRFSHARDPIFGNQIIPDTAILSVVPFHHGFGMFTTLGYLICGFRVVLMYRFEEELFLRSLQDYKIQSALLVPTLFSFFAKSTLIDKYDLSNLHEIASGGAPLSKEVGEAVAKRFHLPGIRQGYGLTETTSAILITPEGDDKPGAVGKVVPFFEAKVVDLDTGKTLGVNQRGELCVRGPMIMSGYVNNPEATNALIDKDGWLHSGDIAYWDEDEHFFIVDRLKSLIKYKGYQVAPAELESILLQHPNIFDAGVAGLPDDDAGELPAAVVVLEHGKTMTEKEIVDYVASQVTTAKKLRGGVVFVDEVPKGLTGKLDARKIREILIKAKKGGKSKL
Procedure, shortened: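 Purified firefly luciferase diluted to 0.1 μg/mL in 1x Reporter Lysis Buffer, with compound added from ethanol stocks (10⁻³–10⁻⁷ mol/L dilutions) in triplicate. Incubated 20 min at rt, then luciferase substrate added and luminescence read. Blank (lysis buffer) and ethanol-vehicle controls were included.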

[2] = molecular target: T2, Androgen receptor (Homo sapiens) (UniProt P10275); assay: Agonist activity at wild type human androgen receptor expressed in COS-1 cells co-transfected with pSG5 assessed as effect on testosterone induced luciferase activity at 10 uM after 18 hrs relative untreated control; type: functional, cell-based
T2 sequence (whole entry): T1 sequence (P10275 whole entry)

SMILES	IC50 (Androgen receptor)	inhibition [1]	Activity [2]
N#Cc1ccc(C2=NOC3CCCCCC23)c(C(F)(F)F)c1 (stereo unspecified) [listing 1 of 2 here]	1150 nM	–	–
Fc1ccc(C2=NOC3CCCCCC23)c(C(F)(F)F)c1 (stereo unspecified)	661 nM and 813 nM	inactive	inactive
O=[N+]([O-])c1ccc(C2=NOC3CCCCCCC23)c(C(F)(F)F)c1 (stereo unspecified) [listing 1 of 2 here]	776 nM	–	–
O=[N+]([O-])c1ccc(C2=NO[C@@H]3CCC[C@H]23)cc1C(F)(F)F	302 nM	inactive	inactive
N#Cc1ccc(C2=NOC3CCCCC23)c(C(F)(F)F)c1 (stereo unspecified) [listing 1 of 2 here]	1150 nM	–	–
O=[N+]([O-])c1ccc(C2=NO[C@@H]3CCCC[C@H]23)c(C(F)(F)F)c1	129 nM	inactive	inactive
Fc1ccc(C2=NOC3CCCCC23)c(C(F)(F)F)c1 (stereo unspecified) [listing 1 of 2 here]	977 nM	–	–
N#Cc1ccc(C2=NO[C@H]3CCC[C@@H]23)cc1C(F)(F)F	617 nM	inactive	inactive
N#Cc1ccc(C2=NO[C@@H]3CCC[C@H]23)cc1C(F)(F)F	224 nM	inactive	inactive
O=[N+]([O-])c1ccc(C2=NO[C@H]3CCC[C@@H]23)cc1C(F)(F)F	2510 nM	inactive	inactive
Fc1ccc(C2=NOC3CCCCC23)c(C(F)(F)F)c1 (stereo unspecified) [listing 2 of 2 here]	–	inactive	inactive
Fc1ccc(C2=NOC3CCCCC23)cc1 (stereo unspecified)	–	inactive	inactive
N#Cc1ccc(C2=NOC3CCCCCC23)c(C(F)(F)F)c1 (stereo unspecified) [listing 2 of 2 here]	–	inactive	inactive
N#Cc1cccc(C2=NOC3CCCCC23)c1C(F)(F)F (stereo unspecified) [listing 2 of 2 here]	–	inactive	inactive
O=[N+]([O-])c1ccc(C2=NOC3CCCCCCC23)c(C(F)(F)F)c1 (stereo unspecified) [listing 2 of 2 here]	–	inactive	inactive
N#Cc1ccc(C2=NOC3CCCCCC23)c(C(F)(F)F)c1 (cis isomer) [listing 1 of 2 here]	1000 nM	–	–
O=[N+]([O-])c1ccc(C2=NOC3CCCCCCC23)c(C(F)(F)F)c1 (cis isomer) [listing 1 of 2 here]	741 nM	–	–

SMILES	IC50 (Androgen receptor)	inhibition [1]	Activity [2]
N#Cc1ccc(C2=NOC3CCCCC23)c(C(F)(F)F)c1 (cis isomer) [listing 1 of 2 here]	1780 nM	–	–
N#Cc1cccc(C2=NOC3CCCCC23)c1C(F)(F)F (cis isomer) [listing 1 of 2 here]	79.4 nM	–	–
Fc1ccc(C2=NOC3CCCCC23)c(C(F)(F)F)c1 (cis isomer) [listing 2 of 2 here]	–	inactive	inactive
Fc1ccc(C2=NOC3CCCCC23)cc1 (cis isomer)	–	inactive	inactive
N#Cc1ccc(C2=NOC3CCCCCC23)c(C(F)(F)F)c1 (cis isomer) [listing 2 of 2 here]	–	inactive	inactive
N#Cc1cccc(C2=NOC3CCCCC23)c1C(F)(F)F (cis isomer) [listing 2 of 2 here]	–	inactive	inactive
O=[N+]([O-])c1ccc(C2=NOC3CCCCCCC23)c(C(F)(F)F)c1 (cis isomer) [listing 2 of 2 here]	–	inactive	inactive
c1ccc2c(C3=NOC4CCCCC34)cccc2c1 (cis isomer)	–	inactive	inactive
Fc1ccc(C2=NOC3CCCC23)c(C(F)(F)F)c1 (cis isomer; 5g) [listing 1 of 2 here]	1350 nM	–	–
Fc1ccc(C2=NOC3CCCC23)c(C(F)(F)F)c1 (cis isomer; 5g) [listing 2 of 2 here]	–	inactive	inactive
Fc1ccc(C2=NOC3CCCCCCC23)cc1C(F)(F)F (cis isomer; 8f) [listing 1 of 2 here]	5890 nM	–	–
Fc1ccc(C2=NOC3CCCC23)c(C(F)(F)F)c1 (cis isomer; cis) [listing 1 of 2 here]	1550 nM	–	–
Clc1cccc(C2=NOC3CCCCC23)c1 (cis isomer; cis)	–	inactive	inactive
Fc1ccc(C2=NOC3CCCCCCC23)c(C(F)(F)F)c1 (cis isomer; cis) [listing 2 of 2 here]	–	inactive	inactive
N#Cc1ccc(C2=NOC3CCCCCCC23)cc1C(F)(F)F (racemic)	295 nM	inactive	inactive
O=[N+]([O-])c1ccc(C2=NOC3CCCCC23)cc1 (racemic)	–	inactive	inactive

Continued, values first:

IC50 (Androgen receptor)	inhibition [1]	Activity [2]	SMILES
309 nM	inactive	inactive	O=[N+]([O-])c1ccc(C2=NO[C@@H]3CCCCC[C@H]23)c(C(F)(F)F)c1
389 nM	inactive	inactive	O=[N+]([O-])c1ccc(C2=NO[C@H]3CCCCC[C@@H]23)c(C(F)(F)F)c1
2000 nM	–	–	N#Cc1ccc(C2=NOC3CCCCCCC23)c(C(F)(F)F)c1 (stereo unspecified) [listing 1 of 2 here]
64.6 nM	–	–	N#Cc1cccc(C2=NOC3CCCCC23)c1C(F)(F)F (stereo unspecified) [listing 1 of 2 here]
263 nM	inactive	inactive	O=[N+]([O-])c1ccc(C2=NO[C@H]3CCCC[C@@H]23)c(C(F)(F)F)c1
–	inactive	inactive	COc1ccc(C2=NOC3CCCCC23)cc1 (stereo unspecified)
–	inactive	inactive	COc1cccc(C2=NOC3CCCCC23)c1 (stereo unspecified)
–	inactive	inactive	Clc1ccc(C2=NOC3CCCCC23)cc1 (stereo unspecified)
–	inactive	inactive	Clc1ccccc1C1=NOC2CCCCC12 (stereo unspecified)
–	inactive	inactive	Fc1ccccc1C1=NOC2CCCCC12 (stereo unspecified)
–	inactive	inactive	N#Cc1ccc(C2=NOC3CCCCC23)c(C(F)(F)F)c1 (stereo unspecified) [listing 2 of 2 here]
–	inactive	inactive	N#Cc1ccc(C2=NOC3CCCCC23)cc1 (stereo unspecified)
–	inactive	inactive	N#Cc1ccc(C2=NOC3CCCCCCC23)c(C(F)(F)F)c1 (stereo unspecified) [listing 2 of 2 here]
–	inactive	inactive	c1ccc(C2=NOC3CCCCC23)cc1 (stereo unspecified)
–	inactive	inactive	c1ccc2c(C3=NOC4CCCCC34)cccc2c1 (stereo unspecified)
646 nM	–	–	N#Cc1ccc(C2=NOC3CCCCCCC23)c(C(F)(F)F)c1 (cis isomer) [listing 1 of 2 here]
1150 nM	–	–	Fc1ccc(C2=NOC3CCCCC23)c(C(F)(F)F)c1 (cis isomer) [listing 1 of 2 here]

IC50 (Androgen receptor)	inhibition [1]	Activity [2]	SMILES
–	inactive	inactive	COc1ccc(C2=NOC3CCCCC23)cc1 (cis isomer)
–	inactive	inactive	Clc1ccc(C2=NOC3CCCCC23)cc1 (cis isomer)
–	inactive	inactive	Clc1ccccc1C1=NOC2CCCCC12 (cis isomer)
–	inactive	inactive	N#Cc1ccc(C2=NOC3CCCCC23)c(C(F)(F)F)c1 (cis isomer) [listing 2 of 2 here]
–	inactive	inactive	N#Cc1ccc(C2=NOC3CCCCCCC23)c(C(F)(F)F)c1 (cis isomer) [listing 2 of 2 here]
–	inactive	inactive	c1ccc(C2=NOC3CCCCC23)cc1 (cis isomer)
–	inactive	inactive	Clc1cccc(C2=NOC3CCCCC23)c1 (cis isomer; 6n)
–	inactive	inactive	Fc1ccc(C2=NOC3CCCCCCC23)cc1C(F)(F)F (cis isomer; 8f) [listing 2 of 2 here]
–	inactive	inactive	Fc1ccc(C2=NOC3CCCCCCC23)c(C(F)(F)F)c1 (cis isomer; 8g)
2820 nM	–	–	Fc1ccc(C2=NOC3CCCCCCC23)cc1C(F)(F)F (cis isomer; cis) [listing 1 of 2 here]
13200 nM	–	–	Fc1ccc(C2=NOC3CCCCCCC23)c(C(F)(F)F)c1 (cis isomer; cis) [listing 1 of 2 here]
–	inactive	inactive	Fc1ccc(C2=NOC3CCCC23)c(C(F)(F)F)c1 (cis isomer; cis) [listing 2 of 2 here]
–	inactive	inactive	Fc1ccc(C2=NOC3CCCCCCC23)cc1C(F)(F)F (cis isomer; cis) [listing 2 of 2 here]
708 nM	inactive	inactive	O=[N+]([O-])c1ccc(C2=NOC3CCCCCCC23)cc1C(F)(F)F (racemic)
–	inactive	inactive	COc1ccccc1C1=NOC2CCCCC12 (racemic)
–	inactive	inactive	Fc1cccc(C2=NOC3CCCCC23)c1 (racemic)
